Consider 55 sequences from the array DNA melting data of Ke et al. (doi:10.1101/2024.01.08.574731).

Data set [1] in a line: folding enthalpy; higher = less favourable; fluorescence melt of hairpins on a sequencing array, two-state fit. As to conditions: sodium 0.088 M. In short, it runs like this: (§1)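 To match UV melts, fitted temperatures were raised by 9.35 °C. These fits were bootstrapped two-state models that gave melting temperature and folding enthalpy, combined by inverse variance over four replicates. The input was normalised Cy3 fluorescence of library hairpins with annealed Cy3 and quencher oligos on a sequenced MiSeq flow cell, imaged in 50 mM Na-HEPES pH 8.0, 25 mM NaCl in 2.5 °C steps up to 60 °C.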

A short description of data set [2]: melting temperature; fluorescence melt of hairpins on a sequencing array, two-state fit, raised by 9.35 °C to match UV melts. The settings on record: sodium 0.088 M. In short, it runs like this: as §1

In the case of GGCTGGGGAAACCCAACC ((.((((....)))).)), in data set [1], the folding enthalpy is -27 kcal/mol. Also, the Tm in data set [2] was 45.8 °C.
As to GTTTCGCGAAAGCGAAC (((.(((....)))))), in data set [1], the folding enthalpy is -10.4 kcal/mol. In addition, the Tm in data set [2] came to 53.9 °C.
With GCGAAACCTCGC ((((....)))), the folding enthalpy in data set [1] was -19.9 kcal/mol. Also, in data set [2], the Tm turned out to be 49.5 °C.
For GATGGCGAAAGCCGAATC ((((((....)))..))), the folding enthalpy in data set [1] was -8.36 kcal/mol. Also, the Tm in data set [2] is 34.4 °C.
The matching figures for GTTCGGCGAAAGCCAAAC (((.(((....))).))): -15.5 kcal/mol and 46.5 °C.
For GCTTCGCGAAAGCTTAGC (((..((....))..))) the same measures were -15.2 kcal/mol and 50.2 °C.
Consider GATCGTGTAGACGATC ((((((....)))))), for which the folding enthalpy in data set [1] is -39.8 kcal/mol. For the same sequence, the Tm in data set [2] worked out at 59.6 °C.
On to GTGCACGGAAACATGCAC (((((.(....).))))), for which, in data set [1], the folding enthalpy was -34.6 kcal/mol. Besides, in data set [2], the Tm is 47.9 °C.
As to GATACTGGAAACAGTATC (((((((....))))))), in data set [1], the folding enthalpy is -40.4 kcal/mol. Moreover, the Tm in data set [2] worked out at 54.6 °C.
Turning to GATCCTGCTAAGGATC ((((((....)))))), the folding enthalpy in data set [1] was -46.2 kcal/mol. In data set [2], the Tm is 63.2 °C.
GAAGTAGAAATACTTC ((((((....)))))): the folding enthalpy in data set [1] is -26.5 kcal/mol. In addition, in data set [2], the Tm was 42.5 °C.
In the case of GATCGTTTTAACGATC ((((((....)))))), the folding enthalpy in data set [1] is -42.2 kcal/mol. The Tm in data set [2] turned out to be 60.8 °C.
As to GATCCGAAACCGGATC ((((((....)))))), the folding enthalpy in data set [1] is -38 kcal/mol. In data set [2], the Tm is 53.4 °C.
On to GGCATCGGAAACAACGCC (((.(.(....).).))), for which the folding enthalpy in data set [1] is -9.26 kcal/mol. In addition, the Tm in data set [2] stood at 27.4 °C.
The matching figures for GCGGTTCGAAAGAAACGC (((.(((....))).))): -33.7 kcal/mol and 69.1 °C.
The matching figures for GGGCCTGGAAACGGGCCC (((((.(....).))))): -38.7 kcal/mol and 68.9 °C.
In the case of GGGGAGAAATCCCC (((((....))))), the folding enthalpy in data set [1] is -26.6 kcal/mol. Besides, the Tm in data set [2] was determined as 53.5 °C.
For GAATACCGAAAGGTCTTC (((.(((....))).))) the same measures were -24.1 kcal/mol and 36.7 °C.
As for GGACTCGAAAGAGTTCC ((((((....))).))), in data set [1], the folding enthalpy was -21.2 kcal/mol. For the same sequence, the Tm in data set [2] was 50.3 °C.
For GTGTTGGGAAACCAATAC ((.((((....)))).)), the folding enthalpy in data set [1] was -41.5 kcal/mol. For the same sequence, in data set [2], the Tm was found to be 45.7 °C.
As to GCGCCCGAAAGGGAACGC ((((((....)))..))), the folding enthalpy in data set [1] was -33.4 kcal/mol. Besides, the Tm in data set [2] was found to be 54.7 °C.
The matching figures for GCCCCGACGAAAGTCGGC (((..(((....)))))): -4.92 kcal/mol and 41.1 °C.
In the case of GACGGCGAAAGCCTCGTC ((((((....)))..))), the folding enthalpy in data set [1] was -13.1 kcal/mol. The Tm in data set [2] came out at 56.4 °C.
For the sequence GCAGACGAAAGTCTTGC ((((((....))).))), the folding enthalpy in data set [1] was -27 kcal/mol. Moreover, the Tm in data set [2] was found to be 51.3 °C.
For GTCTACGAAAGTAAGAC ((((((....))).))), in data set [1], the folding enthalpy is -24.2 kcal/mol. In data set [2], the Tm turned out to be 46.5 °C.
For GGTATCGAAAGATGCACC ((((((....)))..))) the same measures were -16.1 kcal/mol and 33.9 °C.
Regarding CACCTGAAAAGGTG (((((....))))), in data set [1], the folding enthalpy was -23.8 kcal/mol. Besides, the Tm in data set [2] was 54.4 °C.
On to GACTGGGGAAACCTAGTC ((((.((....)).)))), for which the folding enthalpy in data set [1] was -32.8 kcal/mol. Moreover, the Tm in data set [2] was 47.8 °C.
With GACACCGAAAGGTGGGTC ((((((....)))..))), in data set [1], the folding enthalpy was -11.2 kcal/mol. For the same sequence, the Tm in data set [2] turned out to be 65.5 °C.
Consider GCTGCAGGAAACTACAGC ((((.((....)).)))), for which the folding enthalpy in data set [1] was -33.9 kcal/mol. The Tm in data set [2] was determined as 45.6 °C.
Take GGTTGCCGAAAGGCCACC (((.(((....))).))): the folding enthalpy in data set [1] was -26.6 kcal/mol. Further, the Tm in data set [2] was found to be 52.6 °C.
For GTTCCCGAAAGGGCAAC ((((((....))).))), the folding enthalpy in data set [1] is -14.7 kcal/mol. For the same sequence, in data set [2], the Tm came out at 40.4 °C.
GCTTCGCGAAAGCACAGC (((..((....))..))): the folding enthalpy in data set [1] was -15.3 kcal/mol. Further, in data set [2], the Tm is 38.2 °C.
For GGGTTCCCGAAAGGGCCC (((..(((....)))))) the same measures were -18.6 kcal/mol and 47.7 °C.
Regarding CGTGCGGAAACGCTAACG ((((((....)))..))), the folding enthalpy in data set [1] was -20 kcal/mol. In addition, in data set [2], the Tm came to 43.5 °C.
For the sequence GTGTGCGGAAACGCGCAC (((.(((....))).))), the folding enthalpy in data set [1] is -27.7 kcal/mol. Besides, in data set [2], the Tm is 67.7 °C.
In the case of GGCCGATCGAAAGATGCC (((..(((....)))))), the folding enthalpy in data set [1] is -25.1 kcal/mol. Also, the Tm in data set [2] turned out to be 38.9 °C.
For GCAAGGGAAACCTTGC ((((((....)))))), in data set [1], the folding enthalpy is -37.9 kcal/mol. For the same sequence, the Tm in data set [2] worked out at 60.1 °C.
Turning to CGGCCGGAAACGGTTCCG ((((((....)))..))), in data set [1], the folding enthalpy is -21.6 kcal/mol. In data set [2], the Tm stood at 41.1 °C.
For GATCAGCCGGCTGATC ((((((....)))))) the same measures were -48 kcal/mol and 63.4 °C.
Regarding GATCTCCGAGAGATC ((((((...)))))), the folding enthalpy in data set [1] was -35.2 kcal/mol. Besides, the Tm in data set [2] stood at 51 °C.
For GGGATCGGAAACGATCTC (.(((((....))))).) the same measures were -31.9 kcal/mol and 54.2 °C.
Consider GATCCTCGGGAGGATC ((((((....)))))), for which the folding enthalpy in data set [1] was -37.7 kcal/mol. Moreover, the Tm in data set [2] is 56.1 °C.
As for GCTGCGCGAAAGCGTGGC ((..(((....)))..)), the folding enthalpy in data set [1] is -24.3 kcal/mol. Besides, the Tm in data set [2] worked out at 65.9 °C.
GCCCGCGAAAGCGGAGGC ((((((....)))..))): the folding enthalpy in data set [1] was -13.7 kcal/mol. The Tm in data set [2] was found to be 60 °C.
As to GGCTTCGAAAGAAATGCC ((((((....)))..))), the folding enthalpy in data set [1] is -25.3 kcal/mol. In addition, the Tm in data set [2] was found to be 38.5 °C.
With GCACAAGAAATTGTGC ((((((....)))))), the folding enthalpy in data set [1] is -36 kcal/mol. In addition, the Tm in data set [2] came to 57.3 °C.
For the sequence GTGTTCGGAAACGAACGC (.(((((....))))).), in data set [1], the folding enthalpy was -30.3 kcal/mol. Moreover, the Tm in data set [2] stood at 59.6 °C.
Turning to GGTCGAGGAAACTCGGCC ((.((((....)))).)), in data set [1], the folding enthalpy is -53.9 kcal/mol. For the same sequence, the Tm in data set [2] was determined as 59.5 °C.
Consider GGACACGAAAGTGGTTCC ((((((....)))..))), for which, in data set [1], the folding enthalpy is -14.3 kcal/mol. For the same sequence, the Tm in data set [2] worked out at 37.3 °C.
On to GGCGCAGGAAACCGCACC ((.((.(....).)).)), for which the folding enthalpy in data set [1] is -27.5 kcal/mol. For the same sequence, the Tm in data set [2] is 39 °C.
Regarding GGTTGTGGAAACACAGCC ((.((((....)))).)), the folding enthalpy in data set [1] is -42.4 kcal/mol. Further, the Tm in data set [2] came out at 52.1 °C.
For the sequence GCACACGGAAACGCGTGC ((((.((....)).)))), the folding enthalpy in data set [1] was -47.3 kcal/mol. Besides, in data set [2], the Tm came out at 57 °C.
Take GTCTGCGGAAACGTAGAC ((((.((....)).)))): the folding enthalpy in data set [1] is -37.8 kcal/mol. The Tm in data set [2] is 53.2 °C.
Take GTAGCTGGAAACGGTTAC (((.(.(....).).))): the folding enthalpy in data set [1] is -18.7 kcal/mol. For the same sequence, in data set [2], the Tm was found to be 28.9 °C.
